Converted amounts (≈) assume the structure as drawn.
Tests used:
Candida albicans = test: Antifungal activity against Candida albicans CA98001; format: functional
In short: (§1)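 Growth inhibition of each strain in vitro, following an earlier method; endpoint is MIC80, the lowest concentration giving 80% growth inhibition, in ng mL-1. Values are means of triplicate determinations, with standard deviation given.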

Aspergillus fumigatus = test: Antifungal activity against Aspergillus fumigatus AF98003; format: functional; in short: as §1

| Compound | MIC80 (Candida albicans) [µg/mL] | MIC80 (Aspergillus fumigatus) [µg/mL] |
| --- | --- | --- |
| OC(CNCc1cccnc1)(Cn1cncn1)c1ccc(Cl)cc1Cl (stereo unspecified) | 0.037 (≈ 0.0978 µM) | > 30 |
| OC(CNCc1cccnc1)(Cn1cncn1)c1ccc(F)cc1F (stereo unspecified) | 0.13 (≈ 0.376 µM) | > 30 |
| OC(CNCc1ccncc1)(Cn1cncn1)c1ccc(Cl)cc1Cl (stereo unspecified) | 0.036 (≈ 0.0952 µM) | > 30 |
| OC(CNCc1ccncc1)(Cn1cncn1)c1ccc(F)cc1F (stereo unspecified) | 0.083 (≈ 0.24 µM) | > 30 |
| OC(CNCc1ccccn1)(Cn1cncn1)c1ccc(F)cc1F (stereo unspecified) | 0.22 (≈ 0.637 µM) | > 30 |
| CC(C)(C)OC(=O)N1CCC(CNCC(O)(Cn2cncn2)c2ccc(Cl)cc2Cl)CC1 (stereo unspecified) | 0.026 (≈ 0.0537 µM) | > 30 |
| CC(C)(C)OC(=O)N1CCC(CNCC(O)(Cn2cncn2)c2ccc(F)cc2F)CC1 (stereo unspecified) | 0.027 (≈ 0.0598 µM) | > 30 |
| OC(CNCC1CCNCC1)(Cn1cncn1)c1ccc(F)cc1F (stereo unspecified) | 1.41 (≈ 4.01 µM) | > 30 |
| CN(CC1CCN(C(=O)OC(C)(C)C)CC1)CC(O)(Cn1cncn1)c1ccc(Cl)cc1Cl (stereo unspecified) | 0.039 (≈ 0.0782 µM) | > 30 |
| CN(CC1CCN(C(=O)OC(C)(C)C)CC1)CC(O)(Cn1cncn1)c1ccc(F)cc1F (stereo unspecified) | 0.153 (≈ 0.329 µM) | > 30 |
| OC(CNCC1CCNCC1)(Cn1cncn1)c1ccc(Cl)cc1Cl (stereo unspecified) | 0.12 (≈ 0.312 µM) | > 30 |
| OC(CNCc1ccccn1)(Cn1cncn1)c1ccc(Cl)cc1Cl (stereo unspecified) | 0.023 (≈ 0.0608 µM) | > 30 |
| OC(Cn1cncn1)(Cn1cncn1)c1ccc(F)cc1F [FLUCONAZOLE] | 0.19 (≈ 0.62 µM) |  |
| CCC(C)n1ncn(-c2ccc(N3CCN(c4ccc(OCC5COC(Cn6cncn6)(c6ccc(Cl)cc6Cl)O5)cc4)CC3)cc2)c1=O (stereo unspecified) [ITRACONAZOLE] |  | 0.42 (≈ 0.595 µM) |

Reference: ChEMBL document CHEMBL1149080, “Synthesis and structure-activity relationships of 2-phenyl-1-[(pyridinyl- and piperidinylmethyl)amino]-3-(1H-1,2,4-triazol-1-yl)propan-2-ols as antifungal agents” (2009)
